Blank lines part the entries; values can stand above or below the molecule they belong to. Activity calls are given as the source filed them. The rule behind the calls is not given here.
Experiments:
[1] = Selectivity index, ratio of IC50 for African green monkey Vero cells to IC50 for Trypanosoma cruzi (IRHOD/CO/2008/SN3) trypomastigotes; type: toxicity, cell-based; conditions: read-out: Ratio IC50
How it was run: (§1)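 SI calculated as IC50 on Vero cells divided by IC50 on the corresponding parasite form (epimastigote, amastigote or trypomastigote).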

[2] = Selectivity index, ratio of IC50 for African green monkey Vero cells to IC50 for Trypanosoma cruzi (IRHOD/CO/2008/SN3) epimastigotes; type: toxicity, cell-based; conditions: read-out: Ratio IC50; how it was run: as §1
Vero = test: Cytotoxicity against African green monkey Vero cells assessed as cell viability after 72 hrs by propidium iodide staining-based flow cytometric analysis; conditions: Chlorocebus sabaeus
How it was run: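 Vero cells in RPMI with 10% inactivated FBS at 37 °C, 5% CO2, treated 72 h across 1–100. Stained with propidium iodide, then fluorescein diacetate (100 ng/mL), each 10 min at 28 °C in the dark. Cells spun at 400 g, washed in PBS, analysed by flow cytometry. % viability versus control; IC50 by linear regression.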

[3] = Selectivity index, ratio of IC50 for African green monkey Vero cells to IC50 for Trypanosoma cruzi (IRHOD/CO/2008/SN3) amastigotes; type: toxicity, cell-based; conditions: read-out: Ratio IC50; how it was run: as §1
Trypanosoma cruzi [4] = test: Antitrypanosomal activity against Trypanosoma cruzi (IRHOD/CO/2008/SN3) amastigotes infected in African green monkey Vero cells after 72 hrs by Giemsa staining-based microscopic analysis; type: functional, organism-based
How it was run: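 SN3 strain. Vero cells in RPMI with 10% inactivated FBS at 37 °C, 5% CO2, seeded at 1 × 10⁴ cells/well on coverslips and grown 2 days. Infected with metacyclic forms at 10:1 for 24 h, then washed. Drugs at 100, 50, 25, 10 and 1 for 72 h. Methanol fixation, Giemsa stain, amastigotes counted over 200 host cells. IC50 by linear regression; mean of four experiments.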

Trypanosoma cruzi [5] = test: Antitrypanosomal activity against Trypanosoma cruzi (IRHOD/CO/2008/SN3) epimastigotes after 72 hrs by Neubauer chamber counting analysis; type: functional, organism-based
How it was run: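 SN3 epimastigotes grown in MTL medium with 10% inactivated FBS at 28 °C. Compounds dissolved in DMSO (0.01% final) and added at 100, 50, 25, 10 and 1. Parasites counted at 72 h in a Neubauer haemocytometer. IC50 from linear regression of Kc values; averages of four experiments.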

Trypanosoma cruzi [6] = test: Antitrypanosomal activity against Trypanosoma cruzi (IRHOD/CO/2008/SN3) trypomastigotes infected in Balb/c albino mouse after 24 hrs by Neubauer chamber counting analysis; type: functional, organism-based
How it was run: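 Blood taken at the day-7 parasitemia peak from BALB/c mice infected with SN3. Diluted with uninfected murine blood to 4 × 10⁶ trypomastigotes/mL, then 1:2 in RPMI 1640 (2 × 10⁶/mL). Drugs (DMSO stocks) at 100, 50, 25, 10 and 1; incubated 24 h at 4–8 °C. Neubauer chamber counts; IC50 by linear regression; three repeats.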

Trypanosoma cruzi [7] = test: Antitrypanosomal activity against Trypanosoma cruzi (IRHOD/CO/2008/SN3) epimastigotes assessed as parasite death at IC25 after 96 hrs by transmission electron microscopic analysis; type: functional, organism-based
Trypanosoma cruzi [8] = test: Antitrypanosomal activity against Trypanosoma cruzi (IRHOD/CO/2008/SN3) epimastigotes assessed as damaged mitochondria at IC25 after 96 hrs by transmission electron microscopic analysis; type: functional, organism-based
Trypanosoma cruzi [9] = test: Antitrypanosomal activity against Trypanosoma cruzi (IRHOD/CO/2008/SN3) epimastigotes assessed as change in L-alanine level at IC25 after 96 hrs by [1H]-NMR spectroscopic analysis relative to control; type: functional
How it was run: (§2)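 Epimastigote cultures started at 5 × 10⁵ cells/mL and given IC25 concentrations, with untreated control cultures. After 96 h at 28 °C, cells spun at 400 g for 10 min. Excreted metabolites in the supernatant identified by ¹H NMR chemical shifts.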

Trypanosoma cruzi [10] = test: Antitrypanosomal activity against Trypanosoma cruzi (IRHOD/CO/2008/SN3) infected in African green monkey Vero cells assessed as reduction in number of amastigotes at IC25 treated for 12 hrs followed by compound-washout measured after 10 days by microscopic analysis relative to control; type: functional
How it was run: (§3)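 Vero cells grown 2 days, then infected with metacyclic forms at 10:1. Drugs at IC25 added immediately after infection for 12 h at 37 °C, 5% CO2, then removed by washing. Cultures grown 10 days with medium renewed every 48 h. Methanol-fixed, Giemsa-stained preparations: % infected cells and amastigotes per infected cell over 200 host cells; trypomastigotes counted in the medium. Means of three experiments.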

Trypanosoma cruzi [11] = test: Antitrypanosomal activity against Trypanosoma cruzi (IRHOD/CO/2008/SN3) infected in African green monkey Vero cells assessed as reduction in infection rate at IC25 treated for 12 hrs followed by compound-washout measured after 10 days by microscopic analysis relative to control; type: functional; how it was run: as §3
Trypanosoma cruzi [12] = test: Antitrypanosomal activity against Trypanosoma cruzi (IRHOD/CO/2008/SN3) epimastigotes assessed as change in succinate level at IC25 after 96 hrs by [1H]-NMR spectroscopic analysis relative to control; type: functional; how it was run: as §2
Trypanosoma cruzi [13] = test: Antitrypanosomal activity against Trypanosoma cruzi (IRHOD/CO/2008/SN3) infected in African green monkey Vero cells assessed as reduction in number of trypomastigotes at IC25 treated for 12 hrs followed by compound-washout measured after 10 days by microscopic analysis relative to control; type: functional; how it was run: as §3
Trypanosoma cruzi [14] = test: Antitrypanosomal activity against Trypanosoma cruzi (IRHOD/CO/2008/SN3) epimastigotes assessed as damaged glycosomes at IC25 after 96 hrs by transmission electron microscopic analysis; type: functional, organism-based
Mus musculus = test: Toxicity in BALB/c mouse assessed as mortality at 1 mg/kg/day, ip; type: organism-based; parameters: route intraperitoneal; conditions: in vivo
How it was run: (§4)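 Female BALB/c mice (6-8 weeks, 20-25 g), groups of three, infected ip with 1 × 10⁵ T. cruzi SN3 metacyclic forms. Dosing ip at 1 mg/kg/day for five consecutive days (days 5-10 post-infection). Controls were uninfected, infected-untreated and uninfected-treated groups. Mice followed to day 120 post-infection, with deaths recorded.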

Trypanosoma cruzi [15] = test: Antitrypanosomal activity against Trypanosoma cruzi (IRHOD/CO/2008/SN3) epimastigotes assessed as change in L-lactate level at IC25 after 96 hrs by [1H]-NMR spectroscopic analysis relative to control; type: functional; how it was run: as §2
Trypanosoma cruzi [16] = test: Antitrypanosomal activity against Trypanosoma cruzi (IRHOD/CO/2008/SN3) epimastigotes assessed as presence of little electron-dense cytoplasm at IC25 after 96 hrs by transmission electron microscopic analysis; type: functional, organism-based
Trypanosoma cruzi [17] = test: Antitrypanosomal activity against Trypanosoma cruzi (IRHOD/CO/2008/SN3) epimastigotes assessed as change in ethanol level at IC25 after 96 hrs by [1H]-NMR spectroscopic analysis relative to control; type: functional; how it was run: as §2
Trypanosoma cruzi [18] = test: Antitrypanosomal activity against Trypanosoma cruzi (IRHOD/CO/2008/SN3) infected in BALB/c mouse assessed as reduction in parasitemia at 1 mg/kg/day, ip treated from day 5 to day 10 post-infection measured on day 30 post-infection relative to control; type: functional; parameters: scale not given: the % may be the effect or the level left; conditions: route intraperitoneal
How it was run: (§5)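 Female BALB/c mice (groups of three) infected ip with 1 × 10⁵ metacyclic forms. Given 1 mg/kg/day ip for five days (days 5–10 post-infection); infected untreated controls included. Mandibular-vein blood (5 µL) diluted 1:15 in citrate/lysis buffer, with trypomastigotes/mL counted every 3–4 days. Mean values reported.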

Trypanosoma cruzi [19] = test: Antitrypanosomal activity against Trypanosoma cruzi (IRHOD/CO/2008/SN3) epimastigotes assessed as change in acetate level at IC25 after 96 hrs by [1H]-NMR spectroscopic analysis; type: functional, organism-based; how it was run: as §2
Trypanosoma cruzi [20] = test: Antitrypanosomal activity against Trypanosoma cruzi (IRHOD/CO/2008/SN3) infected in BALB/c mouse assessed as reduction in parasitemia at 1 mg/kg/day, ip treated from day 5 to day 10 post-infection measured on day 14 post-infection; type: functional, organism-based; how it was run: as §5
Trypanosoma cruzi [21] = test: Antitrypanosomal activity against Trypanosoma cruzi (IRHOD/CO/2008/SN3) epimastigotes assessed as large vacuolization with lipidic type vacuoles occupying cytoplasm at IC25 after 96 hrs by transmission electron microscopic analysis; type: functional, organism-based
Trypanosoma cruzi [22] = test: Antitrypanosomal activity against Trypanosoma cruzi (IRHOD/CO/2008/SN3) infected in BALB/c mouse assessed as reduction in parasite specific antibodies level at 1 mg/kg/day, ip treated from day 5 to day 10 post-infection measured from day 30 to day 120 post-infection by ELISA; type: functional, organism-based
How it was run: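 Female BALB/c mice (6–8 weeks, 20–25 g, groups of three) infected ip with 1 × 10⁵ metacyclic forms. Dosed 1 mg/kg/day ip on days 5–10 post-infection; infected untreated controls included. ELISA on blood diluted 1:50 in PBS, using excreted Fe-SOD antigen from epimastigotes, at days 30 and 120. Read-out is ΔA490 (day 120 minus day 30).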

Trypanosoma cruzi [23] = test: Antitrypanosomal activity against Trypanosoma cruzi (IRHOD/CO/2008/SN3) epimastigotes assessed as disruption of cytoskeleton with disorganization of microtubule structure at IC25 after 96 hrs by transmission electron microscopic analysis; type: functional, organism-based
Trypanosoma cruzi [24] = test: Antitrypanosomal activity against Trypanosoma cruzi (IRHOD/CO/2008/SN3) epimastigotes assessed as plasma membrane with scalloped appearance with undulations and discontinuities at IC25 after 96 hrs by transmission electron microscopic analysis; type: functional, organism-based
[25] = Toxicity in BALB/c mouse assessed as survival at 1 mg/kg/day, ip relative to control; type: organism-based; parameters: route intraperitoneal; conditions: in vivo; how it was run: as §4

SMILES: CNCCOCCn1nc(OCc2ccccc2)c2cc([N+](=O)[O-])ccc21
Activity (Trypanosoma cruzi [7]): Active
selectivity ratio [1]: 14.7
Activity (Trypanosoma cruzi [8]): Active
Activity (Trypanosoma cruzi [9]): inactive
selectivity ratio [2]: 11.2
inhibition (INH) (Trypanosoma cruzi [10]): 63%
inhibition (INH) (Trypanosoma cruzi [11]): 78%
IC50 (Vero): 214 µM
Activity (Trypanosoma cruzi [12]): 13%
inhibition (INH) (Trypanosoma cruzi [13]): 75%
selectivity ratio [3]: 12.9
Activity (Trypanosoma cruzi [14]): Active
Activity (Mus musculus): Non-toxic
IC50 (Trypanosoma cruzi [4]): 16.6 µM
Activity (Trypanosoma cruzi [15]): 17%
Activity (Trypanosoma cruzi [16]): Active
Activity (Trypanosoma cruzi [17]): inactive
Activity (Trypanosoma cruzi [18]): 39%
Activity (Trypanosoma cruzi [19]): inactive
IC50 (Trypanosoma cruzi [5]): 19.1 µM
Activity (Trypanosoma cruzi [20]): Active
IC50 (Trypanosoma cruzi [6]): 14.5 µM
Activity (Trypanosoma cruzi [21]): Active
Activity (Trypanosoma cruzi [22]): Active

SMILES: O=C(Cn1ccnc1[N+](=O)[O-])NCc1ccccc1 [BENZNIDAZOLE]
Activity (Trypanosoma cruzi [23]): Active
Activity (Trypanosoma cruzi [24]): Active
inhibition (INH) (Trypanosoma cruzi [10]): 37%
inhibition (INH) (Trypanosoma cruzi [11]): 19%
inhibition (INH) (Trypanosoma cruzi [13]): 41%
Activity (Trypanosoma cruzi [18]): 23%
Activity (Trypanosoma cruzi [20]): Active
survival [25]: 80%
Activity (Trypanosoma cruzi [22]): Active

SMILES: COc1nn(C)c2ccc([N+](=O)[O-])cc12
selectivity ratio [1]: 7.4
selectivity ratio [2]: 7.4
IC50 (Vero): 183 µM
selectivity ratio [3]: 5.6
IC50 (Trypanosoma cruzi [4]): 32.6 µM
IC50 (Trypanosoma cruzi [5]): 24.7 µM
IC50 (Trypanosoma cruzi [6]): 24.8 µM

SMILES: Cn1nc(OCc2ccccc2)c2cc([N+](=O)[O-])ccc21
Activity (Trypanosoma cruzi [7]): Active
selectivity ratio [1]: 16.1
Activity (Trypanosoma cruzi [8]): Active
Activity (Trypanosoma cruzi [9]): 19%
selectivity ratio [2]: 11
inhibition (INH) (Trypanosoma cruzi [10]): 76%
inhibition (INH) (Trypanosoma cruzi [11]): 82%
IC50 (Vero): 194 µM
Activity (Trypanosoma cruzi [12]): 35%
inhibition (INH) (Trypanosoma cruzi [13]): 80%
selectivity ratio [3]: 13.7
Activity (Trypanosoma cruzi [14]): Active
Activity (Mus musculus): Non-toxic
IC50 (Trypanosoma cruzi [4]): 14.1 µM
Activity (Trypanosoma cruzi [15]): 23%
Activity (Trypanosoma cruzi [16]): Active
Activity (Trypanosoma cruzi [17]): 11%
Activity (Trypanosoma cruzi [18]): 33%
Activity (Trypanosoma cruzi [19]): inactive
IC50 (Trypanosoma cruzi [5]): 17.6 µM
Activity (Trypanosoma cruzi [20]): Active
IC50 (Trypanosoma cruzi [6]): 12 µM
Activity (Trypanosoma cruzi [21]): Active
Activity (Trypanosoma cruzi [22]): Active

The next lines start with results.

IC50 (Trypanosoma cruzi [4]): 27.9 µM
IC50 (Trypanosoma cruzi [5]): 24.6 µM
IC50 (Trypanosoma cruzi [6]): 20.4 µM
SMILES: COc1nn(CCOCCN(C)CCOCCn2nc(OC)c3cc([N+](=O)[O-])ccc32)c2ccc([N+](=O)[O-])cc12
selectivity ratio [1]: 6.3
selectivity ratio [2]: 4.1
IC50 (Vero): 130 µM
selectivity ratio [3]: 4.6

IC50 (Trypanosoma cruzi [4]): 26.5 µM
IC50 (Trypanosoma cruzi [5]): 27.3 µM
IC50 (Trypanosoma cruzi [6]): 20.7 µM
SMILES: COc1nn(CCOCCN)c2ccc([N+](=O)[O-])cc12
selectivity ratio [1]: 4.2
selectivity ratio [2]: 3.2
IC50 (Vero): 87.2 µM
selectivity ratio [3]: 3.3

IC50 (Trypanosoma cruzi [4]): 23.4 µM
IC50 (Trypanosoma cruzi [5]): 26.7 µM
IC50 (Trypanosoma cruzi [6]): 20.5 µM
SMILES: CNCCOCCn1nc(OC)c2cc([N+](=O)[O-])ccc21
selectivity ratio [1]: 4.3
selectivity ratio [2]: 3.3
IC50 (Vero): 87.6 µM
selectivity ratio [3]: 3.7

IC50 (Trypanosoma cruzi [4]): 16.5 µM
IC50 (Trypanosoma cruzi [5]): 26.6 µM
IC50 (Trypanosoma cruzi [6]): 16.5 µM
SMILES: CN(CCOCCn1nc(OCc2ccccc2)c2cc([N+](=O)[O-])ccc21)CCOCCn1nc(OCc2ccccc2)c2cc([N+](=O)[O-])ccc21
selectivity ratio [1]: 7.8
selectivity ratio [2]: 4.8
IC50 (Vero): 128 µM
selectivity ratio [3]: 7.8

IC50 (Trypanosoma cruzi [4]): 25.7 µM
IC50 (Trypanosoma cruzi [5]): 31.2 µM
IC50 (Trypanosoma cruzi [6]): 26.4 µM
SMILES: COc1nn(CCOCCNCCOCCn2nc(OC)c3cc([N+](=O)[O-])ccc32)c2ccc([N+](=O)[O-])cc12
selectivity ratio [1]: 0.6
selectivity ratio [2]: 0.5
IC50 (Vero): 16.9 µM
selectivity ratio [3]: 0.6
